These results are taken from ChEMBL document CHEMBL3739347, “Tubulin modulating antifungal and antiproliferative pyrazinone derivatives” (Bioorg Med Chem, 2016).

What all share (type): functional
Test [1] concerns Puccinia triticina. The test can be described thus: Antifungal activity against Puccinia recondita f. sp. tritici infected in wheat seedlings at 10 ppm relative to control. The gist of the method:
(§1)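 Test suspension sprayed to run-off on Stevens wheat seedlings. Next day inoculated with a Puccinia recondita f. sp. tritici spore suspension. Held 24 h in a saturated atmosphere at 20 °C, then 7 days in a 20 °C growth chamber before disease rating. Rates in ppm. Given as percent control versus untreated control plants.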

For test [2], the system named is Parastagonospora nodorum. In words: Antifungal activity against Stagonospora nodorum infected in wheat seedlings at 2 ppm relative to control. The gist of the method:
(§2)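 Wheat seedlings, treated the day before, inoculated with a Stagonospora nodorum spore suspension. Held in a saturated atmosphere at 20 °C for 48 h, then 5 days in a growth chamber at 22 °C, then disease rated. Rates in ppm. Scored as percent control relative to untreated control plants.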

The test system of test [3] is Puccinia triticina. In words: Antifungal activity against Puccinia recondita f. sp. tritici infected in wheat seedlings at 2 ppm relative to control. The gist of the method:
as §1

For test [4], the system named is Botrytis cinerea. In words: Antifungal activity against Botryotinia fuckeliana infected in orange pixie tomato seedlings at 40 ppm relative to control. In outline:
(§3)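 Orange Pixie tomato seedlings sprayed to run-off with test suspension, then inoculated next day with a Botryotinia fuckeliana spore suspension. Kept saturated at 20 °C for 48 h, then 1 more day at 24 °C in a growth chamber before rating. Rates in ppm. Expressed as percent control relative to untreated control plants.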

Test [5] deals with Botrytis cinerea. The test can be described thus: Antifungal activity against Botryotinia fuckeliana infected in orange pixie tomato seedlings at 2 ppm relative to control. In outline:
as §3

Test [6] deals with Botrytis cinerea. The test can be described thus: Antifungal activity against Botryotinia fuckeliana infected in orange pixie tomato seedlings at 10 ppm relative to control. In outline: as §3
For test [7], the system named is Puccinia triticina. The test can be described thus: Antifungal activity against Puccinia recondita f. sp. tritici infected in wheat seedlings at 40 ppm relative to control. The gist of the method:
as §1

Test [8] deals with Parastagonospora nodorum. In words: Antifungal activity against Stagonospora nodorum infected in wheat seedlings at 40 ppm relative to control. In outline:
as §2

The subject of test [9] is Parastagonospora nodorum. In words: Antifungal activity against Stagonospora nodorum infected in wheat seedlings at 10 ppm relative to control. The gist of the method:
as §2

The test system of test [10] is Puccinia triticina. In words: Antifungal activity against Puccinia recondita f. sp. tritici infected in wheat seedlings at 200 ppm relative to control. The gist of the method: as §1
Test [11] relates to Botrytis cinerea. In words: Antifungal activity against Botryotinia fuckeliana infected in orange pixie tomato seedlings at 200 ppm relative to control. In outline: as §3
In test [12] the test system is Parastagonospora nodorum. The test can be described thus: Antifungal activity against Stagonospora nodorum infected in wheat seedlings at 200 ppm relative to control. In outline:
as §2

Take `O=c1c(-n2cccn2)nc(Cl)c(-c2c(F)cc(F)cc2F)n1-c1ccccc1Cl`: the Activity in test [1] is 100%; in test [2], 0%; in test [3], 97%; in [4], 100%; in test [5], 99%; in test [6], 100%. Moreover, the Activity in [7] was 100%; in test [8], 100%; in [9], 94%.

Consider `O=c1c(-n2cccn2)nc(Cl)c(-c2c(F)cc(F)cc2F)n1CC1CC1`, for which the Activity is reported as 100% in [1]; 0% in test [2]; 80% in [3]; 99% in test [4]; 98% in test [5]; 98% in test [6]. Also, the Activity in [7], in test [8] and in test [9] was 100% each time.

As to `CC[C@H](C)Cn1c(-c2c(F)cccc2F)c(Cl)nc(-n2nccn2)c1=O`, the Activity in [10] worked out at 86%; in [4] it was 0%; in test [11] it was 97%; in test [12] it was 0%; in test [7], 19%; in test [8], 0%.

Take `CC(C)Cn1c(-c2c(F)cccc2F)c(Cl)nc(-c2nccs2)c1=O`: the Activity in test [1], in [2], in test [3], in test [4], in test [5] and in test [6] was 0% in each case. The Activity in test [7], in test [8] and in [9] was 0% in each case.

On to `O=c1c(-n2cccn2)nc(Cl)c(-c2c(F)cc(F)cc2F)n1CC(F)(F)C(F)(F)F`, for which the Activity in test [1] was determined as 99%; in test [2] it was 0%; in [3] it was 91%; in test [4], 100%; in test [5], 99%; in [6] it was 100%. Also, the Activity in test [7] was 100%; in test [8] it was 100%; in test [9], 89%.

Turning to `Cc1nc(-n2cccn2)c(=O)n(CC(C)C)c1-c1c(F)cccc1F`, the Activity in [1] is reported as 92%; in [2], 0%; in [3] it was 0%; in [4], 100%; in test [5], 0%; in [6], 99%. The Activity in test [7] was determined as 100%; in test [8], 98%; in [9], 0%.

Regarding `CC(C)Cn1c(-c2c(F)cccc2F)cnc(-n2cccn2)c1=O`, the Activity in test [1] turned out to be 0%; in [10] it was 98%; in test [12], 0%; in [7] it was 0%; in [8] it was 0%; in test [9] it was 0%.

Turning to `O=c1c(-n2cccn2)nc(Cl)c(-c2c(F)cc(F)cc2F)n1-c1ccc(Cl)cc1`, the Activity is reported as 100% in test [1]; 78% in [2]; 96% in [3]; 99% in test [4]; 92% in test [5]; 99% in test [6]. The Activity in test [7], in test [8] and in [9] was 100% each time.

Consider `O=c1c(-n2cccn2)nc(Cl)c(-c2c(F)cc(F)cc2F)n1CC(F)(F)C(F)(F)C(F)(F)F`, for which the Activity in test [1] was found to be 96%; in test [2], 0%; in test [3], 68%; in test [4] it was 100%; in test [5], 38%; in [6], 99%. Further, the Activity in test [7] is recorded as 99%; in [8], 99%; in test [9], 78%.

For the compound `CC[C@H](C)Cn1c(-c2c(F)cccc2F)c(Cl)nc(C(N)=O)c1=O`, the Activity in test [1] was determined as 99%; in [2], 0%; in [3], 80%; in test [4] it was 99%; in [5], 92%; in [6] it was 97%. Also, the figures for the Activity in [7], in [8] and in test [9] were 100%, 95% and 0%, respectively.

As to `CC(C)Cn1c(-c2c(F)ccc(F)c2F)c(Cl)nc(-n2cccn2)c1=O`, the Activity in test [1] was found to be 99%; in test [2] it was 0%; in test [3] it was 32%; in [4] it was 100%; in [5] it was 94%; in [6], 98%. The Activity amounted to 100% in test [7], 100% in test [8] and 87% in [9].

For `CCCCn1c(-c2c(F)cc(F)cc2F)c(Cl)nc(-n2cccn2)c1=O`, the Activity in test [1] was 88%; in [2], 0%; in test [3], 26%; in [4], 100%; in test [5], 0%; in test [6] it was 0%. In addition, the Activity is given as 100% in [7], 100% in test [8] and 98% in test [9].

In the case of `O=c1c(-n2cccn2)nc(Cl)c(-c2c(F)cc(F)cc2F)n1-c1ccccc1`, the Activity in test [1] was 87%; in [2], 60%; in test [3], 45%; in test [4] it was 100%; in test [5], 100%; in test [6], 100%. Moreover, the Activity in test [7] is recorded as 99%; in test [8], 99%; in test [9], 98%.

With `C=CCn1c(-c2c(F)cc(F)cc2F)c(Cl)nc(-n2cccn2)c1=O`, the Activity is reported as 89% in test [1]; 0% in [2]; 0% in test [3]; 99% in test [4]; 70% in test [5]; 99% in test [6]. The Activity in test [7] was found to be 99%; in [8] it was 100%; in test [9], 97%.

In the case of `Cc1ccn(-c2nc(Cl)c(-c3c(F)cccc3F)n(CC(C)C)c2=O)n1`, the Activity in test [1] was found to be 94%; in [2], 0%; in test [3] it was 25%; in [4], 100%; in test [5], 95%; in test [6] it was 100%. In addition, the results for the Activity in test [7], in test [8] and in test [9] were 100%, 95% and 0%, respectively.

Consider `CC(C)Cn1c(-c2c(F)cccc2F)c(Cl)nc(-c2cccnc2)c1=O`, for which the Activity in [1], in test [2], in [3], in test [4], in test [5] and in test [6] was 0% throughout. For the same compound, the Activity in test [7], in test [8] and in test [9] was 0% throughout.

With `CC(C)Cn1c(-c2c(F)cccc2F)c(Cl)nc(-c2ccncc2)c1=O`, the Activity in test [1], in [2], in test [3], in test [4], in test [5] and in test [6] was 0% throughout. Further, the Activity in test [7], in test [8] and in test [9] was 0% throughout.

As to `CC(Cn1c(-c2c(F)cc(F)cc2F)c(Cl)nc(-n2cccn2)c1=O)C(F)(F)F` (centres undefined), the Activity in test [1] came to 100%; in [2], 0%; in test [3], 92%; in test [4] it was 99%; in [5] it was 99%; in test [6], 99%. Besides, the values for the Activity in test [7], in test [8] and in test [9] were 100%, 100% and 0%, respectively.

Turning to `CC[C@H](C)Cn1c(-c2c(F)cccc2F)c(Cl)nc(C(=O)NC)c1=O`, the Activity in test [1] was determined as 74%; in test [2], 0%; in test [3], 0%; in [4], 99%; in test [5], 57%; in test [6], 90%. The Activity in [7] is on record as 99%; in test [8] it was 51%; in test [9], 0%.

Regarding `O=c1c(-n2cccn2)nc(Cl)c(-c2c(F)cc(F)cc2F)n1-c1cccc(Cl)c1`, the Activity in test [1] stood at 99%; in [2], 73%; in test [3] it was 86%; in [4], 100%; in test [5], 97%; in test [6] it was 99%. In addition, the Activity in test [7] amounted to 100%; in [8] it was 99%; in [9], 99%.
